Test results from ChEMBL document CHEMBL1629527, “In vitro antifungal activities of bis(alkylpyridinium)alkane compounds against pathogenic yeasts and molds” (Antimicrob Agents Chemother, 2010).

Columns and labels:
Lichtheimia corymbifera [1] = assay: Antifungal activity against Absidia corymbifera 04-200170 after 24 to 72 hrs by broth microdilution method; assay type: functional
How it was run: (§1)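 Broth microdilution MIC per CLSI M27-A3 (yeasts) or M38-A2 (molds). RPMI 1640 with L-glutamine, without bicarbonate, buffered to pH 7.0 with 0.165 M MOPS. Final test range for the compounds was 0.175–87.5 μM. Incubation at 35°C with visual reading at 24–72 h. MIC was the lowest concentration giving 100% inhibition versus the growth control (azoles 50% or 100%, by organism). Each isolate was run in duplicate in two independent experiments.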

Candida parapsilosis [2] = assay: Antifungal activity against Candida parapsilosis ATCC 22019 after 24 to 72 hrs by broth microdilution method; assay type: functional; conditions: Lodderomyces parapsilosis; how it was run: as §1
Nakaseomyces glabratus [3] = assay: Antifungal activity against Candida glabrata 04-202345 after 24 to 72 hrs by broth microdilution method; assay type: functional; how it was run: as §1
Cryptococcus neoformans [4] = assay: Antifungal activity against Cryptococcus neoformans 05-202523 after 24 to 72 hrs by broth microdilution method; assay type: functional; how it was run: as §1
[5] = test system: Cunninghamella bertholletiae; assay: Antifungal activity against Cunninghamella bertholletiae 99-12187 after 24 to 72 hrs by broth microdilution method; assay type: functional; how it was run: as §1
Exophiala spinifera [6] = assay: Antifungal activity against Exophiala spinifera 03-200803 after 24 to 72 hrs by broth microdilution method; assay type: functional
How it was run: (§2)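 Mold isolates subcultured on potato dextrose agar, then tested by CLSI M38-A2 broth microdilution in RPMI 1640 (L-glutamine, no bicarbonate) buffered to pH 7.0 with 0.165 M MOPS. Compounds were dissolved in water and tested at a final 0.175–87.5 μM. Plates were incubated at 35°C. MIC was read visually as the lowest concentration giving 100% inhibition versus the growth control. Each isolate was run in duplicate in two independent experiments.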

Cryptococcus neoformans [7] = assay: Antifungal activity against Cryptococcus neoformans ATCC 90112 after 24 to 72 hrs by broth microdilution method; assay type: functional; how it was run: as §1
Scedosporium apiospermum [8] = assay: Antifungal activity against Scedosporium apiospermum 05-203100 after 24 to 72 hrs by broth microdilution method; assay type: functional; how it was run: as §2
Scedosporium apiospermum [9] = assay: Antifungal activity against Scedosporium apiospermum 05-203100 after 48 to 72 hrs; assay type: functional; conditions: in the assay text read “for up to 7 days” for “after 48 to 72 hrs”
How it was run: (§3)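 After the broth microdilution MIC read, suspension from every well without visible growth was plated onto Sabouraud dextrose agar and incubated at 35°C, up to 7 days for molds. MFC was taken as the lowest drug concentration with no colonies.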

Rhizopus arrhizus [10] = assay: Antifungal activity against Rhizopus oryzae 05-203111 after 24 to 72 hrs by broth microdilution method; assay type: functional; how it was run: as §2
[11] = Antifungal activity against Paecilomyces lilacinus 05-200601 after 24 to 72 hrs by broth microdilution method; assay type: functional; conditions: Purpureocillium lilacinum; how it was run: as §2
Rhizopus arrhizus [12] = assay: Antifungal activity against Rhizopus oryzae 05-203111 after 48 to 72 hrs; assay type: functional; how it was run: as §3
[13] = Antifungal activity against Exophiala jeanselmei 03-200268 after 48 to 72 hrs; assay type: functional
How it was run: (§4)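 CLSI M38-A2 broth microdilution for molds in RPMI 1640 with L-glutamine and no bicarbonate, buffered with 0.165 M MOPS to pH 7.0. Compounds were dissolved in water and tested at 0.175–87.5 μM final, 35°C, up to 7 days. MIC was read visually as 100% inhibition versus growth control. For MFC, clear wells were plated on SDA and the lowest concentration with no colonies taken. Each isolate was run in duplicate, two independent experiments.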

[14] = test system: Cryptococcus gattii species complex; assay: Antifungal activity against Cryptococcus gattii 05-200122 after 24 to 72 hrs by broth microdilution method; assay type: functional, Cryptococcus bacillisporus; how it was run: as §1
Aspergillus flavus [15] = assay: Antifungal activity against Aspergillus flavus 05-203758 after 24 to 72 hrs by broth microdilution method; assay type: functional; how it was run: as §1
Aspergillus terreus [16] = assay: Antifungal activity against Aspergillus terreus 05-202844 after 24 to 72 hrs by broth microdilution method; assay type: functional; how it was run: as §1
Cryptococcus neoformans [17] = assay: Antifungal activity against Cryptococcus neoformans 05-202523 after 48 to 72 hrs; assay type: functional
How it was run: (§5)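 MFC: after the MIC read, 30-μl aliquots from each well without visible growth were plated onto Sabouraud dextrose agar and incubated at 35°C. Reading was at 48–72 h for yeasts and up to 7 days for molds. MFC was the lowest concentration with no colonies.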

Nakaseomyces glabratus [18] = assay: Antifungal activity against Candida glabrata 04-202345 after 48 to 72 hrs; assay type: functional; how it was run: as §5
Candida parapsilosis [19] = assay: Antifungal activity against Candida parapsilosis ATCC 22019 after 48 to 72 hrs; assay type: functional; conditions: Lodderomyces parapsilosis; how it was run: as §5
Pichia kudriavzevii [20] = assay: Antifungal activity against Candida krusei ATCC 6258 after 24 to 72 hrs by broth microdilution method; assay type: functional; how it was run: as §1
Candida albicans [21] = assay: Antifungal activity against Candida albicans ATCC 10231 after 24 to 72 hrs by broth microdilution method; assay type: functional; how it was run: as §1
Candida tropicalis = assay: Antifungal activity against Candida tropicalis 04-202361 after 24 to 72 hrs by broth microdilution method; assay type: functional; how it was run: as §1
Pichia kudriavzevii [22] = assay: Antifungal activity against Candida krusei 04-202328 after 24 to 72 hrs by broth microdilution method; assay type: functional; how it was run: as §1
Candida albicans [23] = assay: Antifungal activity against Candida albicans ATCC 90028 after 24 to 72 hrs by broth microdilution method; assay type: functional; how it was run: as §1
Aspergillus flavus [24] = assay: Antifungal activity against Aspergillus flavus ATCC 204304 after 24 to 72 hrs by broth microdilution method; assay type: functional; how it was run: as §1
Lomentospora prolificans [25] = assay: Antifungal activity against Scedosporium prolificans 05-203060 after 24 to 72 hrs by broth microdilution method; assay type: functional; how it was run: as §2
Aspergillus fumigatus [26] = assay: Antifungal activity against Aspergillus fumigatus ATCC 204305 after 24 to 72 hrs by broth microdilution method; assay type: functional; how it was run: as §1
Fusarium solani [27] = assay: Antifungal activity against Fusarium solani 04-203102 after 24 to 72 hrs by broth microdilution method; assay type: functional; how it was run: as §2
Candida parapsilosis [28] = assay: Antifungal activity against Candida parapsilosis 04-202398 after 24 to 72 hrs by broth microdilution method; assay type: functional; conditions: Lodderomyces parapsilosis; how it was run: as §1
Aspergillus fumigatus [29] = assay: Antifungal activity against Aspergillus fumigatus 05-203114 after 24 to 72 hrs by broth microdilution method; assay type: functional; how it was run: as §1
Lomentospora prolificans [30] = assay: Antifungal activity against Scedosporium prolificans 05-203060 after 48 to 72 hrs; assay type: functional; how it was run: as §4
[31] = Antifungal activity against Exophiala jeanselmei 03-200268 after 24 to 72 hrs by broth microdilution method; assay type: functional; how it was run: as §1
Cryptococcus neoformans [32] = assay: Antifungal activity against Cryptococcus neoformans ATCC 90112 after 48 to 72 hrs; assay type: functional; how it was run: as §5
Candida parapsilosis [33] = assay: Antifungal activity against Candida parapsilosis 04-202398 after 48 to 72 hrs; assay type: functional; conditions: Lodderomyces parapsilosis
How it was run: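 CLSI M27-A3 broth microdilution for yeasts in RPMI 1640 with L-glutamine and no bicarbonate, buffered with 0.165 M MOPS to pH 7.0. Compounds were dissolved in water and tested at 0.175–87.5 μM final, 35°C. MIC was read visually at 24–72 h as 100% inhibition versus growth control. For MFC, 30 μl from clear wells went onto SDA at 35°C for 48–72 h, reading the lowest concentration without colonies. Duplicates, two independent runs.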

Aspergillus terreus [34] = assay: Antifungal activity against Aspergillus terreus 05-202844 after 48 to 72 hrs; assay type: functional; how it was run: as §5
Aspergillus fumigatus [35] = assay: Antifungal activity against Aspergillus fumigatus 05-203114 after 48 to 72 hrs; assay type: functional; how it was run: as §4
Aspergillus fumigatus [36] = assay: Antifungal activity against Aspergillus fumigatus ATCC 204305 after 48 to 72 hrs; assay type: functional; how it was run: as §4
Fusarium solani [37] = assay: Antifungal activity against Fusarium solani 04-203102 after 48 to 72 hrs; assay type: functional; how it was run: as §3
[38] = test system: Cunninghamella bertholletiae; assay: Antifungal activity against Cunninghamella bertholletiae 99-12187 after 48 to 72 hrs; assay type: functional; conditions: in the assay text read “for up to 7 days” for “after 48 to 72 hrs”; how it was run: as §5
Aspergillus flavus [39] = assay: Antifungal activity against Aspergillus flavus ATCC 204304 after 48 to 72 hrs; assay type: functional; how it was run: as §5
Lichtheimia corymbifera [40] = assay: Antifungal activity against Absidia corymbifera 04-200170 after 48 to 72 hrs; assay type: functional; how it was run: as §4
Pichia kudriavzevii [41] = assay: Antifungal activity against Candida krusei ATCC 9258 after 24 to 72 hrs by broth microdilution method; assay type: functional; how it was run: as §1
Exophiala spinifera [42] = assay: Antifungal activity against Exophiala spinifera 03-200803 after 48 to 72 hrs; assay type: functional; how it was run: as §4

SMILES	MIC (Lichtheimia corymbifera [1])	MIC (Candida parapsilosis [2])	MIC (Nakaseomyces glabratus [3])	MIC (Cryptococcus neoformans [4])	MIC [5]	MIC (Exophiala spinifera [6])	MIC (Cryptococcus neoformans [7])	MIC (Scedosporium apiospermum [8])	MIC (Rhizopus arrhizus [10])	MIC [11]	MIC [14]	MIC (Aspergillus flavus [15])	MIC (Aspergillus terreus [16])	MIC (Pichia kudriavzevii [20])	MIC (Candida albicans [21])	MIC (Candida tropicalis)	MIC (Pichia kudriavzevii [22])	MIC (Candida albicans [23])	MIC (Aspergillus flavus [24])	MIC (Lomentospora prolificans [25])	other results
CC(C)(C)CCc1cc[n+](CCCCCCCCCCCC[n+]2ccc(CCC(C)(C)C)cc2)cc1.[Cl-].[Cl-]	> 50.7 µg/mL	1.58 µg/mL	0.79 µg/mL	25.3 µg/mL	> 50.7 µg/mL	0.79 µg/mL	1.58 µg/mL	6.3 µg/mL	6.3 µg/mL	> 50.7 µg/mL	1.58 µg/mL	> 50.7 µg/mL	50.7 µg/mL	25.3 µg/mL	3.2 µg/mL	1.58 µg/mL	25.3 µg/mL	3.2 µg/mL	> 50.7 µg/mL	1.58 µg/mL	MFC (Scedosporium apiospermum [9]): 12.7 µg/mL; MFC (Rhizopus arrhizus [12]): 25.3 µg/mL; MFC [13]: 3.2 µg/mL; MFC (Cryptococcus neoformans [17]): 50.7 µg/mL; MFC (Nakaseomyces glabratus [18]): 1.58 µg/mL; MFC (Candida parapsilosis [19]): 3.2 µg/mL; MIC (Aspergillus fumigatus [26]): > 50.7 µg/mL; MIC (Fusarium solani [27]): > 50.7 µg/mL; MIC (Candida parapsilosis [28]): 50.7 µg/mL; MIC (Aspergillus fumigatus [29]): > 50.7 µg/mL; MFC (Lomentospora prolificans [30]): 12.7 µg/mL; MIC [31]: 1.58 µg/mL
CCCCC(CCCC)c1cc[n+](CCCCCCCCCCCC[n+]2ccc(C(CCCC)CCCC)c(C)c2)cc1C.[Cl-].[Cl-]	29.8 µg/mL	1.86 µg/mL	1.86 µg/mL	3.7 µg/mL	14.9 µg/mL	1.86 µg/mL	1.86 µg/mL	1.86 µg/mL	3.7 µg/mL	59.7 µg/mL	1.86 µg/mL	59.7 µg/mL	3.7 µg/mL	3.7 µg/mL	1.86 µg/mL	1.86 µg/mL	3.7 µg/mL	1.86 µg/mL	14.9 µg/mL	3.7 µg/mL	MFC (Cryptococcus neoformans [32]): 3.7 µg/mL; MFC (Candida parapsilosis [33]): 29.8 µg/mL; MFC (Aspergillus terreus [34]): 14.9 µg/mL; MFC (Aspergillus fumigatus [35]): 59.7 µg/mL; MFC (Cryptococcus neoformans [17]): 7.5 µg/mL; MFC (Aspergillus fumigatus [36]): 29.8 µg/mL; MFC (Fusarium solani [37]): 59.7 µg/mL; MFC [38]: 29.8 µg/mL; MIC (Aspergillus fumigatus [26]): 14.9 µg/mL; MIC (Fusarium solani [27]): 29.8 µg/mL; MIC (Candida parapsilosis [28]): 14.9 µg/mL; MIC (Aspergillus fumigatus [29]): 14.9 µg/mL; MFC (Aspergillus flavus [39]): 59.7 µg/mL; MFC (Lichtheimia corymbifera [40]): 59.7 µg/mL; MIC [31]: 3.7 µg/mL
CCCCCc1cccc[n+]1CCCCCCCCCCCC[n+]1ccccc1CCCCC.[Cl-].[Cl-]	> 47.3 µg/mL	0.74 µg/mL	0.37 µg/mL	47.3 µg/mL	47.3 µg/mL	0.37 µg/mL	5.9 µg/mL	1.48 µg/mL	2.96 µg/mL	> 47.3 µg/mL	1.48 µg/mL	> 47.3 µg/mL	0.74 µg/mL	23.7 µg/mL	1.48 µg/mL	0.74 µg/mL	23.7 µg/mL	1.48 µg/mL	> 47.3 µg/mL	1.48 µg/mL	MFC (Aspergillus terreus [34]): 1.48 µg/mL; MFC (Rhizopus arrhizus [12]): 5.9 µg/mL; MFC [13]: 2.96 µg/mL; MFC (Candida parapsilosis [19]): 1.48 µg/mL; MIC (Pichia kudriavzevii [41]): 23.7 µg/mL; MIC (Aspergillus fumigatus [26]): > 47.3 µg/mL; MIC (Fusarium solani [27]): 23.7 µg/mL; MIC (Candida parapsilosis [28]): 47.3 µg/mL; MFC (Exophiala spinifera [42]): 0.74 µg/mL; MIC (Aspergillus fumigatus [29]): > 47.3 µg/mL; MFC (Lomentospora prolificans [30]): 5.9 µg/mL; MIC [31]: 0.74 µg/mL
